Where two headings read alike, the source gives them in different places.
Tests used:
[1] = tested on: human cancer cell lines A549, MCF7, PANC-1, UACC903; experiment: MTS assay of cell proliferation, cell lines not specified; type: cell-based; conditions: combination with honokiol, cell line not specified
How it was run: (§1)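 Cells grown in DMEM with 10% FBS at 37 °C and 5% CO2. Plated at 5 × 10^3 per well, grown 24 h, then exposed 24 or 72 h to test compound alone or in pairs: 10 μM bleomycin-type or 250 μM alkylating agent added to the lignan, or 10 μM lignan added to either. DMSO 0.2% final; vehicle controls. MTS/PMS for 4 h; A492; cell-free background. Triplicate; IC50 fit, 95% CI.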

A549 cells = experiment: MTS assay of cell proliferation, A549; type: cell-based, human; conditions: for IC50: Homo sapiens
How it was run: as §1

GM12878 cells = experiment: MTS assay of cell proliferation, GM12878; type: cell-based, human; conditions: for IC50: Homo sapiens
How it was run: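 Lymphoblasts grown in RPMI 1640 with 15% FBS at 37 °C and 5% CO2. Plated at 5 × 10^3 per well, grown 24 h, then exposed 24 or 72 h to test compound alone or with 10 μM lignan inhibitor added. DMSO 0.2% final; vehicle controls. MTS/PMS in PBS pH 7.2 for 4 h at 37 °C; A492; cell-free background. Triplicate; normalized absorbance fitted for IC50 with 95% CI.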

UACC903 cells = experiment: MTS assay of cell proliferation, UACC903; type: cell-based, human; conditions: for IC50: Homo sapiens; for decrease of EC50 due to HNL/BLM combination: UACC903, combination with honokiol (10 μM)
How it was run: as §1

MCF7 cells = experiment: MTS assay of cell proliferation, MCF7; type: cell-based, human; conditions: for IC50: Homo sapiens; for decrease of EC50 due to HNL/BLM combination: MCF7, combination with honokiol (10 μM)
How it was run: as §1

PANC1 cells = experiment: MTS assay of cell proliferation, PANC1; type: cell-based, human; conditions: for IC50: Homo sapiens
How it was run: as §1

pol β = conditions: linear mixed-mode inhibition mechanism; cited from earlier work
[2] = PANC1, combination with honokiol (10 μM)

**Q.** For `Cn1nnc2c(C(N)=O)ncn2c1=O` [TMZ, temozolomide], which “decrease of EC50 due to HNL/TMZ combination” value [1] is on record?
**A.** up to three-fold

**Q.** And the “decrease of EC50 due to HNL/TMZ combination” value ([1]; listed as temozolomide)?
**A.** three-fold

**Q.** And the IC50 (A549 cells; A549, 24 h, read-out: −log(IC50) (95% CI), A549, 24 h, tested compound alone (converted))?
**A.** 398 µM

**Q.** What about the IC50 (A549 cells; A549, 72 h, read-out: −log(IC50) (95% CI), A549, 72 h, tested compound alone (converted)) of the same compound?
**A.** 251 µM

**Q.** And the IC50 (GM12878 cells; 24 h, read-out: −log(IC50) (95% CI), GM12878, 24 h, tested compound alone (converted))?
**A.** < 1000 µM

**Q.** And the IC50 (GM12878 cells; 72 h, read-out: −log(IC50) (95% CI), GM12878, 72 h, tested compound alone (converted))?
**A.** 316 µM

**Q.** What about the IC50 (UACC903 cells; UACC-903, 24 h, read-out: −log(IC50) (95% CI), UACC903, 24 h, tested compound alone (converted)) of the same compound?
**A.** 631 µM

**Q.** And the IC50 (UACC903 cells; UACC-903, 72 h, read-out: −log(IC50) (95% CI), UACC903, 72 h, tested compound alone (converted))?
**A.** 316 µM

**Q.** And the IC50 (MCF7 cells; MCF7, 24 h, read-out: −log(IC50) (95% CI), MCF7, 24 h, tested compound alone (converted))?
**A.** 501 µM

**Q.** What about the IC50 (MCF7 cells; MCF7, 72 h, read-out: −log(IC50) (95% CI), MCF7, 72 h, tested compound alone (converted)) of the same compound?
**A.** 200 µM

**Q.** What about the IC50 (PANC1 cells; PANC-1, 24 h, read-out: −log(IC50) (95% CI), PANC1, 24 h, tested compound alone (converted)) of the same compound?
**A.** 316 µM

**Q.** What about the IC50 (PANC1 cells; PANC-1, 72 h, read-out: −log(IC50) (95% CI), PANC1, 72 h, tested compound alone (converted)) of the same compound?
**A.** 158 µM

**Q.** What about the “decrease of EC50 due to HNL/TMZ combination” value (PANC1 cells; [2]) of the same compound?
**A.** up to three-fold

**Q.** Which results are given for bleomycin [BLM]?
**A.** −log(IC50) (95% CI) (A549 cells; A549, 24 h, supplemented with 10 μM HNL): 5.30 (5.18, 5.43); −log(IC50) (95% CI) (A549 cells; A549, 24 h, tested compound alone): 4.8 (4.7, 5.0); −log(IC50) (95% CI) (A549 cells; A549, 72 h, supplemented with 10 μM HNL): 5.6 (5.5, 5.7); −log(IC50) (95% CI) (A549 cells; A549, 72 h, tested compound alone): 5.2 (5.0, 5.3); −log(IC50) (95% CI) (GM12878 cells; GM12878, 24 h, supplemented with 10 μM HNL): 4.2 (4.0, 4.3); −log(IC50) (95% CI) (GM12878 cells; GM12878, 24 h, tested compound alone): 4.1 (3.91, 4.3); −log(IC50) (95% CI) (GM12878 cells; GM12878, 72 h, supplemented with 10 μM HNL): 4.20 (4.0, 4.4); −log(IC50) (95% CI) (GM12878 cells; GM12878, 72 h, tested compound alone): 4.1 (4.0, 4.3); −log(IC50) (95% CI) (UACC903 cells; UACC903, 24 h, supplemented with 10 μM HNL): 5.5 (5.4, 5.7); −log(IC50) (95% CI) (UACC903 cells; UACC903, 24 h, tested compound alone): 4.9 (4.7, 5.0); −log(IC50) (95% CI) (UACC903 cells; UACC903, 72 h, supplemented with 10 μM HNL): 6.3 (6.0, 6.5); −log(IC50) (95% CI) (UACC903 cells; UACC903, 72 h, tested compound alone): 5.22 (5.1, 5.4); decrease of EC50 due to HNL/BLM combination (UACC903 cells): up to 10 fold; decrease of EC50 due to HNL/BLM combination (UACC903 cells; listed as bleomycin): 10 fold; −log(IC50) (95% CI) (MCF7 cells; MCF7, 24 h, supplemented with 10 μM HNL): 6.0 (5.7, 6.2); −log(IC50) (95% CI) (MCF7 cells; MCF7, 24 h, tested compound alone): 4.9 (4.8, 5.0); −log(IC50) (95% CI) (MCF7 cells; MCF7, 72 h, supplemented with 10 μM HNL): 6.3 (6.1, 6.6); −log(IC50) (95% CI) (MCF7 cells; MCF7, 72 h, tested compound alone): 5.3 (5.2, 5.4); decrease of EC50 due to HNL/BLM combination (MCF7 cells): up to 10 fold; decrease of EC50 due to HNL/BLM combination (MCF7 cells; listed as bleomycin): 10 fold; −log(IC50) (95% CI) (PANC1 cells; PANC1, 24 h, supplemented with 10 μM HNL): 5.9 (5.7, 6.2); −log(IC50) (95% CI) (PANC1 cells; PANC1, 24 h, tested compound alone): 4.9 (4.7, 5.1); −log(IC50) (95% CI) (PANC1 cells; PANC1, 72 h, supplemented with 10 μM HNL): 6.09 (5.9, 6.3); −log(IC50) (95% CI) (PANC1 cells; PANC1, 72 h, tested compound alone): 5.2 (5.0, 5.3); decrease of EC50 due to HNL/BLM combination (PANC1 cells; [2]): up to 10 fold; decrease of EC50 due to HNL/BLM combination (PANC1 cells; PANC1, combination with honokiol (10 μM), listed as bleomycin): 10 fold

**Q.** With `C=C(C)[C@@H]1CC[C@]2(C)[C@H](CC=C3[C@@H]4C[C@@](C)(C(=O)O)CC[C@]4(C)CC[C@]32C)[C@@]1(C)CCC(=O)O` [koetjapic acid] as the compound, how does the Ki (pol β) read?
**A.** low micromolar range

Source: publication PMC5665024 (Chemical research in toxicology, 2017)
